Screening results as filed in PubChem BioAssay.
MC4R ag barr: activates human MC4R beta-arrestin recruitment; P32245; U2OS MC4R beta-arrestin complementation, luminescence; percent of melanotan II response, DMSO zero; activation, % at 8.9 µM; 0.98% of 360,000 active;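 active = activation above a per-plate cutoff, the mean activation of sample wells on that plate plus 3 SD, cut at about 8% in these data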
TLR4-MyD88 BLA: inhibitors of human TLR4-MyD88 binding | 0.18% of 200,000 active | inhibition, % at 8.4 µM | AID 861 | HeLa CL3-4 TLR4/MyD88 BLA complementation, FRET ratio; in the data active = inhibition above about 25%
NTR1 agonist: activates human neurotensin receptor 1; P30989; NTR1-U2OS beta-arrestin-GFP spot imaging, agonist mode; activation, % at 20 µM; 0.17% of 330,000 active; AID 493036;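 active = activation at or above 40% of the spot to cytoplasm intensity ratio, with at least 20 cells analyzed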
MC4R antag cAMP: antagonists of human melanocortin 4 receptor (MC4R); MC4R-expressing cells, MTII-stimulated cAMP, LANCE TR-FRET; inhibition, % at 6.5 µM; 0.48% of 360,000 active; AID 540295;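 active = inhibition above its plate's cutoff, the mean of tested wells on that plate plus 3 SD, cut at about 29% in these data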
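Assay system: U2OS-MC4R stable cell line; Also added: Melanotan II; Technique: Eu-cAMP/anti-cAMP TR-FRET, emission 671 nm; Times: 30-min compound, 1-h challenge, 1-h detection, room temperature.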
NOD2-RIPK2 inh: NOD2-RIPK2 protein interaction inhibition; CHO BLA complementation NOD2-RIPK2, CCF4 ratio; inhibition, % at 4.98 µM; 0.38% of 360,000 active; in the data active = inhibition above about 21%
Target sequence (O43353 whole entry, looked up): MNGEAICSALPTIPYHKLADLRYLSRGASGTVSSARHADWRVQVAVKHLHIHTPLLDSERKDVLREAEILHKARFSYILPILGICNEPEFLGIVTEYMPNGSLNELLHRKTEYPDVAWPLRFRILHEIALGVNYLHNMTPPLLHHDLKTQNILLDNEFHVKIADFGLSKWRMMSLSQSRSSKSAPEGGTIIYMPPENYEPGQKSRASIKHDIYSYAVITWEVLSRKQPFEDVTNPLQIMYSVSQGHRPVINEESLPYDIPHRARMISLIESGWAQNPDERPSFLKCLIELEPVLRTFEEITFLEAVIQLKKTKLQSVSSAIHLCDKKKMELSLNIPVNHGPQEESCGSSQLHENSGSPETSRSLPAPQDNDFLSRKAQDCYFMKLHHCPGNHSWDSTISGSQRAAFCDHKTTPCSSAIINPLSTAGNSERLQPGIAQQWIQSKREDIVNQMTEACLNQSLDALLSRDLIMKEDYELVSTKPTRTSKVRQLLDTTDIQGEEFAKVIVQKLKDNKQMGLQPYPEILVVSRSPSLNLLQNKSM
TLR9-MyD88 inh: TLR9-MyD88 interaction inhibition; inhibition, % at 4.98 µM; CHO BLA complementation TLR9-MyD88, CCF4 FRET ratio; 0.21% of 340,000 active;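 active = inhibition above the mean over all tested compounds plus 3 SD, cut at about 21% in these data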
MC4R barr conf: human MC4R beta-arrestin agonism confirmation. shares compounds with MC4R ag barr. U2OS MC4R beta-arrestin recruitment, luminescence; scaled DMSO 0%, Melanotan II 100%. activation, % at 8.9 µM. 31% of 2,400 active. AID 602192;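 active = mean activation across replicates above the hit cutoff set in the earlier primary screen, cut at about 8% in these data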
MOR-DOR barr ag: OPRM1-OPRD1 heterodimer agonism counter-screen. shares compounds with MC4R ag barr. U2OS PathHunter beta-arrestin, beta-gal luminescence; percent of deltorphin B response, DMSO zero. activation, % at 9.2 µM. 5.8% of 2,400 active. AID 602194;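 active = mean activation across replicates exceeds the hit threshold derived in the earlier primary screen, cut at about 18% in these data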
Hits are given with their value. Only some compounds are listed: those with a hit (about 1.9% of all), similar ones and a draw of the others.

CCOC(=O)c1ccccc1OC(=O)CS(=O)c1ccccc1[N+](=O)[O-] (stereo not drawn) was read as MC4R ag barr inactive, TLR4-MyD88 BLA inactive, NTR1 agonist inactive, MC4R antag cAMP inactive, NOD2-RIPK2 inh inactive and TLR9-MyD88 inh inactive.
`O=C(Cc1ccccc1)N[C@@H]1c2ccccc2CC[C@@H]1OCc1ccccc1` gave MC4R ag barr inactive, NTR1 agonist inactive, MC4R antag cAMP inactive, NOD2-RIPK2 inh inactive and TLR9-MyD88 inh inactive.
O=C(COC(=O)COc1ccc(Cl)cc1)Nc1ccc(F)c([N+](=O)[O-])c1 was read as MC4R ag barr inactive, TLR4-MyD88 BLA inactive, NTR1 agonist inactive, MC4R antag cAMP inactive, NOD2-RIPK2 inh inactive and TLR9-MyD88 inh inactive.
Screening C[C@H](NC(=O)c1nc[nH]c1C(=O)N[C@@H](C)C(=O)OC(C)(C)C)C(=O)OCc1ccccc1 returned MC4R ag barr inactive, NTR1 agonist inactive, MC4R antag cAMP inactive, NOD2-RIPK2 inh inactive and TLR9-MyD88 inh inactive.
`Fc1ccc(CSc2ccc(-c3ccc4c(c3)OCO4)nn2)cc1` gave MC4R ag barr 11, TLR4-MyD88 BLA inactive, NTR1 agonist inactive, MC4R antag cAMP inactive, NOD2-RIPK2 inh inactive, TLR9-MyD88 inh inactive, MC4R barr conf inactive and MOR-DOR barr ag inactive.
`Cc1c(NC(=O)COC(=O)c2cc(-c3ccc(-c4ccccc4)cc3)nc3ccccc23)c(=O)n(-c2ccccc2)n1C` gave MC4R ag barr 18, TLR4-MyD88 BLA inactive, MC4R antag cAMP inactive, NOD2-RIPK2 inh inactive, TLR9-MyD88 inh inactive, MC4R barr conf inactive and MOR-DOR barr ag inactive.
Screening O=C(NCc1cccnc1)C(=O)C1C(=O)Nc2ccccc21 (stereo not drawn) returned MC4R ag barr inactive, NTR1 agonist inactive, MC4R antag cAMP inactive, NOD2-RIPK2 inh inactive and TLR9-MyD88 inh inactive.
For CC(=O)Nc1cc(-c2ccc(N(C)C)cc2)cn2c(-c3ccc(F)c(Cl)c3)cnc12 the results were MC4R ag barr 71, MC4R antag cAMP inactive, NOD2-RIPK2 inh inactive, MC4R barr conf 200 and MOR-DOR barr ag inactive.
Screening Cc1nc2c3ccccc3nc(SCC(=O)c3ccc(Cl)cc3)n2n1 returned MC4R ag barr 11, TLR4-MyD88 BLA inactive, NTR1 agonist inactive, MC4R antag cAMP inactive, NOD2-RIPK2 inh inactive, TLR9-MyD88 inh inactive, MC4R barr conf 14 and MOR-DOR barr ag inactive.
`O=C(OCc1ccccc1)/C(=C/c1cccc2ccccc12)NC(=O)c1ccccc1` gave MC4R ag barr 14, TLR4-MyD88 BLA inactive, NTR1 agonist inactive, MC4R antag cAMP inactive, NOD2-RIPK2 inh inactive, TLR9-MyD88 inh inactive, MC4R barr conf inactive and MOR-DOR barr ag inactive.
O=C(NCc1ccc(OC(F)(F)F)cc1)C1CC(c2ccc(C(F)(F)F)cc2)=NO1 (stereo not drawn) was read as MC4R ag barr inactive, NTR1 agonist inactive, MC4R antag cAMP inactive, NOD2-RIPK2 inh inactive and TLR9-MyD88 inh inactive.
Screening COc1ccc(C(=O)Nc2cc(Cl)ccc2OC(=O)c2ccc(OC)cc2)cc1 returned MC4R ag barr 14, TLR4-MyD88 BLA inactive, NTR1 agonist inactive, MC4R antag cAMP inactive, NOD2-RIPK2 inh inactive, TLR9-MyD88 inh inactive, MC4R barr conf inactive and MOR-DOR barr ag inactive.
For CC(=O)Nc1cc(-c2ccoc2)cn2c(-c3ccccc3)cnc12 the results were MC4R ag barr 10.7, MC4R antag cAMP inactive, NOD2-RIPK2 inh inactive, MC4R barr conf 14.5 and MOR-DOR barr ag inactive.
CC(=O)Nc1cc(-c2cccc(C(=O)N(C)C)c2)cn2c(-c3ccc(F)c(Cl)c3)cnc12 was read as MC4R ag barr 16.1, MC4R antag cAMP inactive, NOD2-RIPK2 inh inactive, MC4R barr conf 23.5 and MOR-DOR barr ag inactive.
For Cc1ccc(S(=O)(=O)Nc2cc(=O)[nH]c(SCc3ccc(Cl)cc3)n2)cc1 the results were MC4R ag barr 19, TLR4-MyD88 BLA inactive, MC4R antag cAMP inactive, NOD2-RIPK2 inh inactive, TLR9-MyD88 inh inactive, MC4R barr conf inactive and MOR-DOR barr ag inactive.
Cc1cc(NC(=O)CSc2c[nH]c3ccccc23)no1 was read as MC4R ag barr inactive, NTR1 agonist inactive, MC4R antag cAMP inactive, NOD2-RIPK2 inh inactive and TLR9-MyD88 inh inactive.
COc1ccc(NC(=O)C2Cc3c(-c4ccccc4)ccnc3O2)cc1OC (stereo not drawn) was read as MC4R ag barr inactive, MC4R antag cAMP inactive and NOD2-RIPK2 inh inactive.
For CCOc1ccccc1N1CC(C(=O)Nc2ccc3c(c2)OCCO3)CC1=O (stereo not drawn) the results were MC4R ag barr inactive, TLR4-MyD88 BLA inactive, NTR1 agonist inactive, MC4R antag cAMP inactive, NOD2-RIPK2 inh inactive and TLR9-MyD88 inh inactive.
For O=c1[nH]c(=O)n(Cc2ccco2)c2c1C(C(F)(F)F)(C(F)(F)F)N=C(C1CCCCC1)N2 the results were MC4R ag barr inactive, TLR4-MyD88 BLA inactive, NTR1 agonist inactive, MC4R antag cAMP inactive, NOD2-RIPK2 inh inactive and TLR9-MyD88 inh inactive.
Cc1ccc(-c2nc3sc4c(c3c(=O)n2N)CC(C)(C)OC4)cc1 was read as MC4R ag barr inactive, TLR4-MyD88 BLA inactive, NTR1 agonist inactive, MC4R antag cAMP inactive, NOD2-RIPK2 inh inactive and TLR9-MyD88 inh inactive.
Screening O=C(CCCCn1c(=O)c2ccccc2n(Cc2ccc(Cl)cc2)c1=O)NCc1ccco1 returned MC4R ag barr 12, TLR4-MyD88 BLA inactive, NTR1 agonist inactive, MC4R antag cAMP inactive, NOD2-RIPK2 inh inactive, TLR9-MyD88 inh inactive, MC4R barr conf inactive and MOR-DOR barr ag inactive.
For CN(c1ccc(OCC(=O)OCC(=O)Nc2ccc(OC(F)F)cc2)cc1)S(=O)(=O)c1cccs1 the results were MC4R ag barr inactive, NTR1 agonist inactive, MC4R antag cAMP inactive, NOD2-RIPK2 inh inactive and TLR9-MyD88 inh inactive.
`CN1C(=O)/C(=C/c2cc3c(cc2Br)OCO3)NC1=S` gave MC4R ag barr 11, TLR4-MyD88 BLA inactive, NTR1 agonist inactive, MC4R antag cAMP inactive, NOD2-RIPK2 inh inactive, TLR9-MyD88 inh inactive, MC4R barr conf inactive and MOR-DOR barr ag inactive.
Screening COc1cc(C2=NOC(C(=O)Nc3cc(C)on3)C2)cc(OC)c1OC (stereo not drawn) returned MC4R ag barr inactive, NTR1 agonist inactive, MC4R antag cAMP inactive, NOD2-RIPK2 inh inactive and TLR9-MyD88 inh inactive.
